# Rows were chosen to be rich in hits. Some 4.9% of all compounds tested hit in one or more screens of this group.
# STAT3 inh: inhibitors of IL-6 induced STAT3 signaling; U3A cells, IL-6 STAT3-luciferase reporter, luminescence; host cell line lacks STAT1; inhibition, % at 5.5 µM; actives 0.89% (n = 190,000); AID 862;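 active means inhibition above the mean inhibition across all screened compounds plus 3 SD, cut at about 44% in these data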
# STAT1 inh: STAT1 signaling inhibition. NIH 3T3 STAT1-luciferase reporter, IFN-gamma, luminescence. inhibition, % at 5.5 µM. actives 0.35% (n = 200,000). AID 920;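 active means inhibition above a set limit, the mean inhibition across all tested compounds plus 3 SD, cut at about 34% in these data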
# STAT3 activator: increases IL-6 driven STAT3 reporter signal | U3A cells, IL-6 STAT3-luciferase reporter, luminescence; 100% = signal with IL-6 EC80 alone | activation (% of control), % at 5.6 µM | actives 0.91% (n = 190,000);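 active means activation above the screen-wide mean of compound activation plus 3 SD, cut at about 130% in these data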
#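 Test system: Human STAT1-deficient U3A cells with stable STAT3-luciferase reporter | Also added: Interleukin-6, 33 ng/mL | Timing: Compound pre-incubation 1 h before IL-6, then 6 h stimulation at 37 °C | Technique: Luciferase reporter luminescence | Read-out: Percent of IL-6-only median luminescence | Benchmarks: IL-6-only wells as 100% reference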
# STAT1 activator: STAT1 signaling activation. actives 2.6% (n = 200,000). AID 932. activation (% of control), % at 5.5 µM. NIH 3T3 STAT1-luciferase reporter, IFN-gamma, luminescence; 100% = IFN-gamma alone, no compound;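 active means activation above the screen-wide mean activation plus 3 SD, cut at about 130% in these data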
# APP 5'UTR act: activates APP 5'UTR luciferase reporter. SH-SY5Y APP 5'UTR luciferase reporter, luminescence; zero percent = DMSO vehicle wells. activation, % at 2 µM. actives 1% (n = 190,000). AID 1276;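 active means activation above a set limit, based on mean plus 3 SD of controls, cut at about 140% in these data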
# NF-kB expr up: NF-kB expression increase, human neuronal cells | NF-kB reporter expression; hits give high values | actives 1.6% (n = 190,000) | fold change at 12.5 µM; in the data active means fold change above about 3.3
# A number is an active result; i = inactive; nt = no result given.
SMILES,STAT3 inh,STAT1 inh,STAT3 activator,STAT1 activator,APP 5'UTR act,NF-kB expr up
Cc1c(C(C)C)c(=O)n(-c2ccc(S(=O)(=O)N3CCOCC3)cc2)n1C,i,i,i,i,i,i
O=C(Oc1ccc(-c2cnc3ccccc3n2)cc1)c1ccc(Br)o1,i,i,i,135,i,i
Cc1ccc2nc(-c3ccc(SCC(=O)Nc4nc(C)cs4)nc3)[nH]c2c1,i,i,i,146,149,i
COc1ccc(/C=N/OC(=O)Nc2ccccc2OC)cc1,i,i,i,i,i,6.3
c1ccc2nc(-c3nccs3)ccc2c1,i,i,i,131.2,i,i
CCn1cc(C(=O)OCC(=O)c2cc(C)n(-c3ccccc3F)c2C)c(=O)c2ccc(C)nc21,i,i,i,i,i,i
O=C(O)c1ccc2c(c1)C(=O)N(c1cccc(-c3nc4ccccc4s3)c1)C2=O,i,i,i,130,i,i
COc1cc(C(=O)NCc2ccc(-c3nc4ccccc4s3)cc2)cc(OC)c1OC,i,i,i,141.2,i,i
Cc1cc(C)c(C#N)c(OCC(=O)c2ccc(Br)cc2)n1,i,i,i,i,i,i
CCCCOC(=O)c1ccc(S(N)(=O)=O)o1,i,i,i,i,i,i
O=C(NNC1=C(C(=O)C(F)(F)F)CCC1)c1ccccc1Cl,i,i,i,i,i,i
O=C(CSc1nnc2ccccn12)Nc1cccc(-c2nc3ccccc3s2)c1,i,i,i,136.0,136.7,i
Cc1cc(C(C)(C)C)cc(C)c1Cn1c2[n+](c3ccc(C(F)(F)F)cc31)CCCCC2,i,i,i,i,i,i
CC1=C/C(=N\NC(=S)Nc2cccnc2)CC(C)(C)C1,i,i,i,134,i,i
CCCCc1ccc(NC(=O)C2CCCO2)cc1 (stereo not given),i,i,i,130,i,i
O=C(CSc1cccc[n+]1[O-])CSc1cccc[n+]1[O-],i,i,i,i,i,4.9
Cn1cccc1/C=C(/C#N)C(N)=S,i,i,i,i,i,i
CCOC(=O)c1sc(NC(=O)c2ccc(Cl)s2)cc1C,i,i,i,132,i,i
CCOC(=O)c1sc(NC(=O)c2cncc(Br)c2)nc1C,i,i,i,i,i,i
COCCCn1c(SCC(=O)N2CCc3ccccc32)nnc1-c1ccoc1C,i,i,136,i,i,nt
CC(=O)C1=C(C)OC(N)=C(C#N)C1c1cc2cc(C)c(C)cc2nc1Cl (stereo not given),i,i,178.4,i,i,i
COc1ccccc1OCC(=O)NCCC1=CCCCC1,i,i,i,i,i,i
CCOC(=O)c1c(CSc2ccccc2)n(C)c2ccc(O)c(CN3CCOCC3)c12,i,i,i,i,i,i
Cc1ccc(C(=O)N/N=C/c2ccc3c(c2)OCO3)o1,i,i,i,137.5,i,i
O=C(Cc1ccccc1)Nc1nc2ccccc2s1,i,i,i,i,i,7.12
SMILES,STAT3 inh,STAT1 inh,STAT3 activator,STAT1 activator,APP 5'UTR act,NF-kB expr up
CCCc1nc2sc3ccccc3c(=O)c2c(=O)n1Cc1ccco1,i,i,147,i,i,i
CCOc1cc(C2NN=C(c3ccc(C)cc3)S2)ccc1O (stereo not given),i,i,i,136,i,4.8
CCC(=O)Nc1ccc(-c2cc3ccccc3oc2=O)cc1,i,i,i,143,i,i
CCN(CC)C(=O)CNC(=S)N(CCCN1CCOCC1)Cc1cccs1,i,i,i,i,i,i
CC1(C)CNc2cc([N+](=O)[O-])ccc2S1,i,i,i,i,i,i
COc1ccc(NC(=O)CSc2nc(C)cs2)c(OC)c1,i,i,i,i,i,i
CCOC(=O)c1ccc(-c2cccc(C(F)(F)F)c2)nc1C,i,i,i,i,i,i
O=C(CN1CCCCC1)NC(=O)NCc1ccccc1,i,i,i,i,i,i
COc1cccc(CC2CC(=O)N(c3ccc4c(C)cc(=O)oc4c3)C2=O)c1 (stereo not given),i,i,i,i,i,i
CC(C)=NOCc1ccc(-c2cn([C@@H]3COC[C@H]3O)nn2)cc1,i,i,i,i,i,i
CC(=O)NS(=O)(=O)c1ccc(NC(=O)c2ccccn2)cc1,i,i,i,i,i,i

# Compound activity as filed in PubChem.
